Source: ChEMBL document CHEMBL1811872, “Tryptophan 2,3-dioxygenase (TDO) inhibitors. 3-(2-(pyridyl)ethenyl)indoles as potential anticancer immunomodulators” (J Med Chem, 2011)
≈ marks a conversion by molar mass, not a printed value.

What was measured:
[1] = Displacement of [3H]RX821002 from adrenergic alpha2 receptor
[2] = molecular target: T1, MAO-A (amine oxidase [flavin-containing] A) (Homo sapiens, UniProt P21397); assay: Inhibition of MAO-A at 10 uM relative to control
T1 sequence (P21397 whole entry): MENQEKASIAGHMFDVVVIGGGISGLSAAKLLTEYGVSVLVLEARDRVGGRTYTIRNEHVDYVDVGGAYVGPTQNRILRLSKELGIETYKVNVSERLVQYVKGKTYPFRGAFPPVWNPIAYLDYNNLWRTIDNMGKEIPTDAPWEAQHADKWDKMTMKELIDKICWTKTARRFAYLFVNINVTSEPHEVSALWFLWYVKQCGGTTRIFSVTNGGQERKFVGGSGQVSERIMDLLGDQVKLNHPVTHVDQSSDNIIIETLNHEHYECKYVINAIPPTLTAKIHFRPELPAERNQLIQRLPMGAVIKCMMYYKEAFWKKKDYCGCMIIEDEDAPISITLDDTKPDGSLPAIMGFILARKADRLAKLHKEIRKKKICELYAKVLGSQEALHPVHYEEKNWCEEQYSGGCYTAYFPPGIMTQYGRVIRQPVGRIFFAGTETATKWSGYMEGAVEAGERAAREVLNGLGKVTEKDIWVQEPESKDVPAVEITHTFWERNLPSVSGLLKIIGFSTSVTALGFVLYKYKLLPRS

[3] = molecular target: T2, MAO-B (amine oxidase [flavin-containing] B) (Homo sapiens, UniProt P27338); assay: Inhibition of MAO-B at 10 uM relative to control
T2 sequence (P27338 whole entry): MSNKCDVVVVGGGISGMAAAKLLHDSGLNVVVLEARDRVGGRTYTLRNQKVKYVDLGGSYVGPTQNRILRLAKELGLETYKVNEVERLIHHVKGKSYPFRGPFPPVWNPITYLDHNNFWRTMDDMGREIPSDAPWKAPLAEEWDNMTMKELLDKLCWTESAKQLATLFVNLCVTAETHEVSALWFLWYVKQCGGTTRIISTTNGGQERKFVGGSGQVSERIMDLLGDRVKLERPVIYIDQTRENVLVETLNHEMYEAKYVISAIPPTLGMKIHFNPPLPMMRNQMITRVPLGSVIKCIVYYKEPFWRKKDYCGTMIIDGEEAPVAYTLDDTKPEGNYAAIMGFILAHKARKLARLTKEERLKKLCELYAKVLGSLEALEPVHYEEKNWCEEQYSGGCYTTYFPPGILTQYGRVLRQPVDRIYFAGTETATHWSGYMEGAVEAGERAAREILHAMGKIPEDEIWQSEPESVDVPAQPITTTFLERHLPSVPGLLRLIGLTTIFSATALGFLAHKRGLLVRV

Mus musculus = assay: Toxicity in mouse P815B cells expressing TDO xenografted immunized mouse at 160 mg/kg/day, po administered with water; format: organism-based; design: route oral; conditions: in vivo
[4] = Plasma concentration in DBA/2 mouse at 160 mg/kg/day, po administered for 7 days with water; format: ADME, organism-based; design: route oral
In short: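 DBA/2 mice received the compound dissolved in drinking water (1 mg/mL) ad libitum. Mean water intake was 4.0 mL/mouse/day, giving about 160 mg/kg/day. Plasma levels of compound, L-Trp and kynurenine were measured at days 0, 1, 2 and 7.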

[5] = molecular target: Tryptophan 2,3-dioxygenase (Mus musculus, UniProt P48776); assay: Inhibition of mouse TDO expressed in mouse P815B cells assessed as inhibition of tryptophan catabolism by measuring kynurenine production after 8 hrs by HPLC analysis; format: cell-based
[6] = Cytotoxicity against mouse P815B cells […] by MTT assay; format: functional; conditions: read-out: LD50 (the source's name)
[7] = Chemical stability of the compound in phosphate buffered saline assessed as compound remaining at pH 7.4 after 1.5 hrs; format: physicochemical; conditions: read-out: Stability
In short: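 Compound was incubated in phosphate-buffered saline, pH 7.4, for 1.5 h; read-out was the percentage of compound recovered.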

[8] = Solubility of the compound in phosphate buffered saline at pH 7.4; format: physicochemical
In short: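 Solubility was measured experimentally in phosphate buffer (PBS), pH 7.4, at room temperature.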

[9] = Displacement of [3H]prazosin from adrenergic alpha1 receptor
[10] = molecular target: 5-hydroxytryptamine receptor 2B (Homo sapiens, UniProt P41595); assay: Displacement of [125I](+/-)-DOI from human 5HT2B receptor
[11] = molecular target: Tryptophan 2,3-dioxygenase (Homo sapiens, UniProt P48775); assay: Competitive inhibition of human recombinant TDO expressed in Escherichia coli BL21 using L-tryptophan as substrate by measuring conversion of N-formylkynurenine into kynurenine after 30 mins by Michaelis-Menten steady state analysis
Chain of Tryptophan 2,3-dioxygenase (Homo sapiens, UniProt P48775) (P48775 whole entry): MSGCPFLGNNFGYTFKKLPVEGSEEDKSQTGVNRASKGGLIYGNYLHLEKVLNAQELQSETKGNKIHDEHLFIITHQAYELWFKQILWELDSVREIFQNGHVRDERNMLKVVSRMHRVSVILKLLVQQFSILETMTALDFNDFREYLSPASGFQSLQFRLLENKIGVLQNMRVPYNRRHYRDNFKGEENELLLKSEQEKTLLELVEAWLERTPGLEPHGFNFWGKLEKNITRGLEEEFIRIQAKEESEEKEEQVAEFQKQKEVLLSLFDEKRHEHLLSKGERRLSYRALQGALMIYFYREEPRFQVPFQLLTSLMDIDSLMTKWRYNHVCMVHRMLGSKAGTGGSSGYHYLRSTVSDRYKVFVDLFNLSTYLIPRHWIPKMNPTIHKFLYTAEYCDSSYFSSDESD

Chain of Tryptophan 2,3-dioxygenase (Mus musculus, UniProt P48776) (P48776 whole entry): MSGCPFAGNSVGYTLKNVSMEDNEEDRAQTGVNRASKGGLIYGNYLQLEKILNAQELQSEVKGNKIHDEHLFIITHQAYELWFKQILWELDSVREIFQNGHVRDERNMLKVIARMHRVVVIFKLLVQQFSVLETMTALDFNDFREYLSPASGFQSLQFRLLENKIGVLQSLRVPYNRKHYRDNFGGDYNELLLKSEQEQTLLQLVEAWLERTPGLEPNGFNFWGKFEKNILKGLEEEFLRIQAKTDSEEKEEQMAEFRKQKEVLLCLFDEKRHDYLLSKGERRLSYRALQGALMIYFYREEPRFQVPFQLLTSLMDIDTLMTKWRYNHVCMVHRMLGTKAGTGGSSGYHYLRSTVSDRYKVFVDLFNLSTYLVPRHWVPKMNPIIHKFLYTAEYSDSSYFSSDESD
Chain of 5-hydroxytryptamine receptor 2B (P41595 whole entry): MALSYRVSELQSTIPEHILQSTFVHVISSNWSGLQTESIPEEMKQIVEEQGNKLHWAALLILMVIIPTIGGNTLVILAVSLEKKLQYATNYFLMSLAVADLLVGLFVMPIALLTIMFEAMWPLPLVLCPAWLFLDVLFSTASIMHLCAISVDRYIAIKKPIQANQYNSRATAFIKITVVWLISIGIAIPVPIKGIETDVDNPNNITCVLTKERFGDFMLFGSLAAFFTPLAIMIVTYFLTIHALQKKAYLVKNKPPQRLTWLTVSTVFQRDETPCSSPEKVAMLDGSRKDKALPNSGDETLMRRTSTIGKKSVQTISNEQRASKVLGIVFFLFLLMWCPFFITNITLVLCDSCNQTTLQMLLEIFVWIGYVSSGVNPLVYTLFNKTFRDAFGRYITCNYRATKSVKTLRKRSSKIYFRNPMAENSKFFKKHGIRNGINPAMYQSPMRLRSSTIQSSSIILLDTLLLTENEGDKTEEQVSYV

| SMILES | IC50 [5] | CC50 [6] | also measured |
| --- | --- | --- | --- |
| COC(=O)[C@@H]1[C@H]2C[C@H]3c4[nH]c5ccccc5c4CCN3C[C@@H]2CC[C@@H]1O [YOHIMBINE] | – | – | Ki [1]: 0.033 µM |
| Fc1ccc2c(/C=C/c3nnn[nH]3)c[nH]c2c1 | 2 µM | > 400 µM | inhibition at 10 µM [2]: < 10%; inhibition at 10 µM [3]: < 10%; Activity (Mus musculus): Non-toxic; concentration at 168 h [4]: 60000 nM; remaining at 1.5 h [7]: 93.3%; solubility [8]: > 300 µM |
| COc1cc2nc(N3CCN(C(=O)c4ccco4)CC3)nc(N)c2cc1OC [PRAZOSIN] | – | – | Ki [9]: 0.071 nM |
| O=[N+]([O-])c1ccc2[nH]cc(/C=C/c3cccnc3)c2c1 | > 200 µM | > 200 µM | – |
| Fc1ccc2c(/C=C/c3cccnc3)c[nH]c2c1 | 1 µM | > 80 µM | concentration at 168 h [4]: 100 nM; remaining at 1.5 h [7]: 67.6%; solubility [8]: 92 µM (≈ 21.9 µg/mL) |
| N#CSCCc1c[nH]c2ccccc12 | 44 µM | > 80 µM | – |
| Fc1ccc2c(/C=C/c3cccc(Cl)c3)c[nH]c2c1 | > 200 µM | > 200 µM | – |
| COc1ccc2c(/C=C/c3cccnc3)c[nH]c2c1 | > 200 µM | > 200 µM | – |
| N#Cc1c[nH]c2ccccc12 | > 80 µM | > 80 µM | – |
| COc1cc(CC(C)N)c(OC)cc1I (racemic) | – | – | Ki [10]: 0.002 µM |
| C(=C\c1c[nH]c2ncccc12)/c1cccnc1 | 18 µM | > 80 µM | – |
| Cc1[nH]c2ccccc2c1/C=C/c1cccnc1 | > 200 µM | > 200 µM | – |
| c1ccc2c(Cc3nnn[nH]3)c[nH]c2c1 | > 80 µM | > 80 µM | – |
| N#C/C=C\c1c[nH]c2ccccc12 | > 80 µM | > 80 µM | – |
| C(=C\c1c[nH]c2ccccc12)/c1cccnc1 | 1 µM | > 80 µM | – |
| O=C(O)c1ccc2[nH]cc(/C=C/c3cccnc3)c2c1 | > 200 µM | > 200 µM | – |
| O=C(O)/C=C/c1c[nH]c2cc(F)ccc12 | 3 µM | > 400 µM | concentration at 168 h [4]: 1400 nM; remaining at 1.5 h [7]: 92.9%; Ki [11]: 32.4 µM; solubility [8]: > 300 µM |
| COC(=O)c1cccc2[nH]cc(/C=C/c3cccnc3)c12 | > 200 µM | > 200 µM | – |

| SMILES | IC50 [5] | CC50 [6] | also measured |
| --- | --- | --- | --- |
| Cc1cccc2c(/C=C/c3cccnc3)c[nH]c12 | > 200 µM | > 200 µM | – |
| N#C/C(=C\c1c[nH]c2cc(F)ccc12)C(=O)O | > 80 µM | > 80 µM | – |
| C(=C\c1c[nH]c2ccncc12)/c1cccnc1 | > 200 µM | > 80 µM | – |
| Fc1ccc2c(/C=C/c3cccc(Br)c3)c[nH]c2c1 | > 200 µM | > 200 µM | – |
| C(=C\c1c[nH]c2ccccc12)/c1ccncc1 | 20 µM | > 100 µM | – |
| N#Cc1cccc(/C=C/c2c[nH]c3cc(F)ccc23)c1 | 1 µM | 20 µM | – |
| Fc1ccc2[nH]cc(/C=C/c3cccnc3)c2c1 | 5 µM | > 80 µM | – |
| N#Cc1ccc2[nH]cc(/C=C/c3cccnc3)c2c1 | > 200 µM | > 200 µM | – |
| CCOC(=O)/C(C#N)=C/c1c[nH]c2cc(F)ccc12 | > 80 µM | > 80 µM | – |
| Clc1cccc2c(/C=C/c3cccnc3)c[nH]c12 | > 200 µM | > 200 µM | – |
| Clc1cccc2[nH]cc(/C=C/c3cccnc3)c12 | > 40 µM | 40 µM | – |
| Fc1cccc2c(/C=C/c3cccnc3)c[nH]c12 | 50 µM | > 400 µM | – |
| Cc1ccc2[nH]cc(/C=C/c3cccnc3)c2c1 | > 200 µM | > 200 µM | – |
| Brc1ccc2[nH]cc(/C=C/c3cccnc3)c2c1 | 40 µM | 20 µM | – |
| C(#Cc1c[nH]c2ccccc12)c1cccnc1 | 6 µM | 200 µM | – |
| C(=C\c1c[nH]c2ccccc12)/c1nnn[nH]1 | 10 µM | > 80 µM | – |
| Fc1ccc2c(/C=C/c3ccccn3)c[nH]c2c1 | 3 µM | 100 µM | – |
| Fc1ccc2c(/C=C/c3ccc4ccccc4c3)c[nH]c2c1 | > 200 µM | > 200 µM | – |
